Assay results taken from ChEMBL document CHEMBL2321694, “Novel 3-hydroxy vinylboronates influence sphingolipid metabolism, cause apoptosis in Jurkat cells and prevent tumor development in nude mice” (Bioorg Med Chem Lett, 2013).
Calls of active or inactive are those of the source. The calls are words filed in the database; no cut-off is given here.

Tests used:
ARH-77 = assay: Cytotoxicity against human ARH77 cells assessed as cell survival after 72 hrs by MTT assay; assay type: functional, cell-based
Method in brief: (§1)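 Cells at 1 × 10^6 cells/ml were plated in RPMI 1640 without FCS; adherent lines (HT-29, ARH-77, Melanoma-624) were left overnight to attach first. Compound was added and MTT read after 72 h incubation at 37 °C, 5% CO2; IC50 derived.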

HT-29 [1] = assay: Cytotoxicity against human HT-29 cells assessed as cell survival after 72 hrs by MTT assay; assay type: functional, cell-based; method in brief: as §1
Mus musculus = assay: Toxicity in nude mouse xenografted with human HT-29 cells assessed as adverse effect at 50 mg/kg, ip up to day 50; assay type: organism-based; set-up: dose 50 mg/kg, route intraperitoneal; settings: in vivo
Method in brief: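 HT-29 xenograft (1 × 10^6 cells sc) in female nude mice dosed ip once daily for 3 weeks (15 injections) in cremophor/ethanol/water (10:10:80), followed to day 50; general health checked daily by weighing and clinical examination.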

HT-29 [2] = assay: Antitumor activity against human HT-29 cells xenografted in nude mouse assessed as tumor growth inhibition at 50 mg/kg, ip measured after 33 days; assay type: functional, organism-based; set-up: dose 50 mg/kg
Method in brief: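 Female nude mice 5–6 weeks old (SPF, ~22 °C, 12-h light–dark) injected sc with 1 × 10^6 HT-29 cells, randomized same day to 50 mg/kg (n=5) or vehicle cremophor/ethanol/water (10:10:80) (n=6). Once-daily ip injections for 3 weeks (15 injections), then 4 weeks follow-up; read-out was percentage of tumor-free mice over time.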

Jurkat [3] = assay: Induction of apoptosis in human Jurkat cells assessed as increase in apoptotic cells at 100 uM after 24 hrs by annexin V-propidium iodide staining-based FACS flow cytometric analysis (reference value: 11.99%); assay type: functional
Jurkat [4] = assay: Cytotoxicity against human Jurkat cells assessed as cell survival after 72 hrs by MTT assay in presence of 10% FCS; assay type: functional, cell-based
Method in brief: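 Jurkat MTT viability run in RPMI 1640 with 10% FCS, 72 h incubation with compound at 37 °C, 5% CO2; IC50 derived.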

Jurkat [5] = assay: Cell cycle arrest at human Jurkat cells assessed as accumulation at sub G1 phase at 100 uM after 24 hrs by propidium iodide staining-based FACS flow cytometric analysis relative to control; assay type: functional
Method in brief: (§2)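 Jurkat cells at 1 × 10^6 cells/ml were exposed to compound or vehicle (0.2% DMSO) for 24 h. They were then fixed in cold 70% ethanol, and RNAse (50 μg/ml) and PI were added in PBS. Cell-cycle distribution, including sub-G1, was read by flow cytometry. Data are mean ± s.d., with t test versus naïve control.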

Jurkat [6] = assay: Cytotoxicity against human Jurkat cells assessed as cell survival after 72 hrs by MTT assay; assay type: functional, cell-based; method in brief: as §1
[7] = Cytotoxicity against human Melanoma-624 cells assessed as cell survival after 72 hrs by MTT assay; assay type: functional, cell-based; settings: Homo sapiens, 624, 72 h; method in brief: as §1
Jurkat [8] = assay: Cell cycle arrest at human Jurkat cells assessed as accumulation at sub G1 phase at 20 to 50 uM after 24 hrs by propidium iodide staining-based FACS flow cytometric analysis; assay type: functional; settings: 100 uM, in the assay text read “100 uM” for “20 to 50 uM”; method in brief: as §2
Jurkat [9] = assay: Reduction of sphingomyelin synthesis in fluorescent Bodipy-12-ceramide-treated human Jurkat cells administered 30 mins prior to Bodipy-12-ceramide addition measured after 72 hrs by HPLC analysis in presence of 10% FCS; assay type: functional, cell-based
Method in brief: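 Jurkat cells (0.75 × 10^6 cells/ml) in medium with 10% FCS received compound or vehicle (0.1% DMSO); 30 min later 0.25 μM Bodipy-12-ceramide was added. After 72 h, lipids were extracted with dichloromethane/methanol, and ceramide and sphingomyelin percentages were quantified by C18 HPLC with fluorescence detection (Ex 505, Em 530 nm). Mean ± s.d., t test versus vehicle.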

HT-29 [10] = assay: Antitumor activity against human HT-29 cells xenografted in nude mouse assessed as tumor growth inhibition at 50 mg/kg, ip measured up to day 33; assay type: functional, organism-based; set-up: dose 50 mg/kg
[11] = Homo sapiens, ARH-77, 72 h, read-out: IC50
[12] = Homo sapiens, HT-29, 72 h, read-out: IC50

CCC/C(=C\B1OC(C)(C)C(C)(C)O1)C(O)(c1ccccc1)C1CC1 (stereo unspecified)
IC50 (ARH-77; [11]): 55.2 µM | IC50 (HT-29 [1]; [12]): 83.9 µM

CCC/C(=C\B1OC(C)(C)C(C)(C)O1)C1(O)CCCc2ccccc21 (stereo unspecified)
IC50 (ARH-77; [11]): 64.9 µM | IC50 (HT-29 [1]; [12]): 86.8 µM

CCCCC(C)(O)/C(=C/B1OC(C)(C)C(C)(C)O1)CCC (stereo unspecified)
IC50 (ARH-77; [11]): 54.6 µM | IC50 (HT-29 [1]; [12]): 69.6 µM

CCCCCCC(C)(O)/C(=C/B1OC(C)(C)C(C)(C)O1)CCC (stereo unspecified)
IC50 (ARH-77; [11]): 33.9 µM | IC50 (HT-29 [1]; [12]): 57.2 µM

CCC/C(=C\B1OC(C)(C)C(C)(C)O1)C(O)c1ccccc1 (stereo unspecified)
IC50 (ARH-77; arh-77): Not Active | IC50 (HT-29 [1]; [12]): > 100 µM

CCCCC/C(=C\B1OC(C)(C)C(C)(C)O1)C(O)(c1ccccc1)C1CC1 (stereo unspecified)
IC50 (ARH-77; [11]): 10.4 µM | IC50 (HT-29 [1]; ht-29): Not Active

CCCCCCCC/C(=C\B1OC(C)(C)C(C)(C)O1)C(C)(O)CCCCCC (stereo unspecified)
IC50 (ARH-77; [11]): 79.1 µM | IC50 (HT-29 [1]; [12]): > 100 µM

CCCCCCCC/C(=C\B1OC(C)(C)C(C)(C)O1)C(O)(c1ccccc1)C1CC1 (stereo unspecified)
Activity (Mus musculus): Non-toxic | TGI (HT-29 [2]): inactive | Activity (Jurkat [3]): 15.22% | IC50 (Jurkat [4]): 84 µM | fold change (FC) (Jurkat [5]): >2 | IC50 (Jurkat [6]): 16.3 µM | IC50 [7]: 32.3 µM | IC50 (ARH-77; [11]): 6.36 µM | IC50 (HT-29 [1]; [12]): 18.3 µM | Activity (Jurkat [8]): Active | Activity (Jurkat [9]): Dose-dependent effect | TGI (HT-29 [10]): Active
